Test results reported in ChEMBL document CHEMBL1156938, “Synthesis and in vitro biological evaluation of carbonyl group-containing inhibitors of vesicular acetylcholine transporter” (J Med Chem, 2010).

Legend:
[1] = biological target: T1, Vesicular acetylcholine transporter (Torpedo californica, UniProt P81721); test: Displacement of [3H]vesamicol from VAChT in Torpedo californica cholinergic synaptic vesicles; parameters: species or system Tetronarce californica
T1 sequence (P81721 whole entry): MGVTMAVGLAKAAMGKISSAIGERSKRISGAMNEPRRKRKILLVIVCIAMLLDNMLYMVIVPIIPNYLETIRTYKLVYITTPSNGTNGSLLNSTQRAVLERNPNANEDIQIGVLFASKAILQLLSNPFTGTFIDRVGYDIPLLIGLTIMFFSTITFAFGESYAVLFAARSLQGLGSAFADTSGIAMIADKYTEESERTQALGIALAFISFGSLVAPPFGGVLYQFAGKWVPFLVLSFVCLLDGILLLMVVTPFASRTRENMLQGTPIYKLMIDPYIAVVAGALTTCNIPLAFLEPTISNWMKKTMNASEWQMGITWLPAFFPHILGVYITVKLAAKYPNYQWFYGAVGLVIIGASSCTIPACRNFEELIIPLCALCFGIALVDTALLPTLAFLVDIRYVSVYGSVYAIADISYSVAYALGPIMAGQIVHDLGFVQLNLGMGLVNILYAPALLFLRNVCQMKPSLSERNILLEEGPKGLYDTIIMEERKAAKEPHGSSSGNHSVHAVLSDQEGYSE
In short: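 Compounds tested as hydrochlorides. Averaged data fit by regression to a rectangular hyperbola to give Ki. Each compound assayed independently at least two times; Ki reported as mean ± SEM from at least three experiments.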

[2] = Selectivity ratio of Ki for sigma 1 receptor in guinea pig brain membrane homogenates to Ki for VAChT in Torpedo californica cholinergic synaptic vesicles; assay type: cell membranes
In short: (§1)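 Index calculated as Ki(σ1 or σ2)/Ki(VAChT). […] Averaged data were fit to a rectangular hyperbola, and each compound was assayed independently at least twice. σ Ki values come from the radioligand binding assays in guinea pig brain (σ1) and rat liver (σ2) membranes.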

[3] = biological target: Sigma non-opioid intracellular receptor 1 (Cavia porcellus, UniProt Q60492); test: Displacement of [3H](+)-pentazocine from sigma 1 receptor in guinea pig brain membrane homogenates after 90 mins by liquid scintillation counting; assay type: cell membranes
In short: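 Compounds dissolved in DMF, DMSO or ethanol, then diluted in 50 mM Tris-HCl, 150 mM NaCl, 100 mM EDTA, pH 7.4. Guinea pig brain membranes (~300 μg protein) with ~5 nM [3H](+)-pentazocine, 90 min at room temperature. Nonspecific binding taken with 10 μM haloperidol. Filtered and counted. IC50 from one-site nonlinear fit. Ki by Cheng-Prusoff (Kd 7.89 nM), mean ± SEM.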

[4] = Displacement of [3H]DTG from sigma 2 receptor in rat liver membrane homogenates after 2 hrs by liquid scintillation counting; assay type: cell membranes
In short: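 Rat liver membranes (~300 μg protein) with ~5 nM [3H]DTG plus 1 μM (+)-pentazocine to mask σ1 sites, 2 h at room temperature. Compounds were diluted in pH 7.4 Tris-HCl/NaCl/EDTA buffer. Nonspecific binding taken with 10 μM haloperidol, then filtration and scintillation counting. IC50 from one-site regression. Ki by Cheng-Prusoff (Kd 30.73 nM), mean ± SEM.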

[5] = Selectivity ratio of for sigma 2 receptor in rat liver membrane homogenates to Ki for VAChT in Torpedo californica cholinergic synaptic vesicles; assay type: cell membranes; in short: as §1

Sequence of Sigma non-opioid intracellular receptor 1 (Q60492 whole entry): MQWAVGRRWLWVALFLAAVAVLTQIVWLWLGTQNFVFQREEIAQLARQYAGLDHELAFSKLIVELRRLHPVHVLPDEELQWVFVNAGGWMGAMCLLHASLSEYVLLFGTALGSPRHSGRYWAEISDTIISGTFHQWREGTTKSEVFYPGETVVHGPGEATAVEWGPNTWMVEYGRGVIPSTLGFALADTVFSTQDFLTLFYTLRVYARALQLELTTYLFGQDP

| SMILES | Ki [1] [nM] | Ratio Ki [2] | Ki [3] [nM] | Ki [4] [nM] | Ratio Ki [5] |
| --- | --- | --- | --- | --- | --- |
| O=C(c1ccccc1)C1(c2ccccc2)CCN([C@@H]2CCCC[C@H]2O)CC1 | 68.5 |  |  |  |  |
| O=C(C1CCN([C@@H]2Cc3ccccc3C[C@H]2O)CC1)N1CCC(c2ccccc2)CC1 (relative stereo) | 2.07 | 24.3 | 50.2 | > 1000 |  |
| O=C(c1ccc(F)cc1)C1(c2ccccc2)CCN([C@@H]2Cc3ccccc3C[C@H]2O)CC1 | 1.83 |  |  |  |  |
| Nc1cccc2c1C[C@@H](O)[C@H](N1CCC(C(=O)c3ccc(Br)s3)CC1)C2 | 29.4 | 16.4 | 483 | 121 | 4.1 |
| Nc1cccc2c1C[C@@H](N1CCC(C(=O)c3ccc(F)cc3)CC1)[C@H](O)C2 | 2.4 |  | > 1000 | > 1000 |  |
| Nc1cccc2c1C[C@@H](O)[C@H](N1CCC(C(=O)c3ccc(F)cc3)CC1)C2 | 7.6 | 65.4 | 497 | 353 | 46.4 |
| O=C(c1ccc(Br)cc1)C1CCN([C@@H]2CCCC[C@H]2O)CC1 | 51.4 | 0.3 | 15.9 | 30.1 | 0.6 |
| O[C@@H]1CCCC[C@H]1N1CCC(c2ccccc2)CC1 [VESAMICOL] |  |  |  | 34.5 |  |
| O=C(C1CCN([C@@H]2Cc3ccccc3C[C@H]2O)CC1)N1CCC(Cc2ccccc2)CC1 (relative stereo) | 2.4 | 8.3 | 19.9 | > 1000 |  |
| O=C(c1ccc(I)s1)C1CCN([C@@H]2CCCC[C@H]2O)CC1 | 560 | 0.02 | 9.39 | 48.9 | 0.1 |
| O=C(C1CCN([C@@H]2Cc3ccccc3C[C@H]2O)CC1)N1CCN(Cc2ccccc2)CC1 (relative stereo) | 2.08 | 56.8 | 118 | > 1000 |  |
| Nc1cccc2c1C[C@@H](N1CCC(C(=O)c3cccs3)CC1)[C@H](O)C2 | 4.9 |  | > 1000 | > 1000 |  |
| Nc1cccc2c1C[C@@H](N1CCC(C(=O)c3ccc(Br)s3)CC1)[C@H](O)C2 | 0.41 |  | > 1000 | > 1000 |  |
| O=C(c1cccs1)C1CCN([C@@H]2Cc3ccccc3C[C@H]2O)CC1 (relative stereo) | 5 |  |  |  |  |
| O=C(c1ccc(Br)s1)C1CCN([C@@H]2CCCC[C@H]2O)CC1 | 46.8 | 0.6 | 29.5 | 35.7 | 0.8 |
| Nc1cccc2c1C[C@@H](N1CCC(C(=O)N3CCCCC3)CC1)[C@H](O)C2 | 89.5 |  |  |  |  |
| O=C(c1ccc(I)s1)C1CCN([C@@H]2Cc3ccccc3C[C@H]2O)CC1 (relative stereo) | 0.66 | 294 | 194 | 344 | 522 |
| CCOC(=O)C1CCN([C@@H]2Cc3ccccc3C[C@H]2O)CC1 (relative stereo) | 68.5 |  | > 1000 | > 1000 |  |
| Nc1cccc2c1C[C@@H](O)[C@H](N1CCC(C(=O)N3CCCCC3)CC1)C2 | 447 |  |  |  |  |
| O=C(c1ccccc1)C1(c2ccccc2)CCN([C@@H]2Cc3ccccc3C[C@H]2O)CC1 (relative stereo) | 1.64 |  |  |  |  |
| O=C(c1ccc(Br)s1)C1CCN([C@@H]2Cc3ccccc3C[C@H]2O)CC1 (relative stereo) | 0.54 | 239 | 129 | 72 | 133 |
| O=C(c1cccs1)C1CCN([C@@H]2CCCC[C@H]2O)CC1 | 763 |  |  |  |  |
| Nc1cccc2c1C[C@@H](N1CCC(C(=O)c3ccc(Br)cc3)CC1)[C@H](O)C2 | 0.53 | 746 | 395 | > 1000 | > 1890 |
| O=C(c1ccccc1)C1CCN([C@@H]2CCCC[C@H]2O)CC1 | 650 | 0.4 | 281 | 341 | 0.5 |
| Nc1cccc2c1C[C@@H](O)[C@H](N1CCC(C(=O)c3cccs3)CC1)C2 | 134 |  | > 1000 | > 1000 |  |
| O=C(C1CCN([C@@H]2Cc3ccccc3C[C@H]2O)CC1)N1CCCCC1 (relative stereo) | 31 |  | > 1000 | > 1000 |  |
| O=C(Cc1ccccc1)C1(c2ccccc2)CCN([C@@H]2Cc3ccccc3C[C@H]2O)CC1 (relative stereo) | 1.38 |  |  |  |  |
| O=C(c1ccc(F)cc1)C1CCN([C@@H]2CCCC[C@H]2O)CC1 | 423 | 0.7 | 303 | 113 | 0.3 |
